Activity calls are given as the source filed them. No cut-off for these calls is given here.
Tests used:
Staphylococcus aureus = assay: Antimicrobial activity against Staphylococcus aureus ATCC 6538 at 100 ug/disk after 24 hrs; assay type: functional, organism-based
Method in brief: (§1)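 Bacteria grown on Mueller-Hinton agar. Paper disks (6 mm) bearing 100 µg compound placed on the agar. Plates incubated at 37 °C for 24 h and examined for a zone of inhibition.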

Streptococcus mutans = assay: Antimicrobial activity against Streptococcus mutans ATCC 25175 at 100 ug/disk after 24 hrs; assay type: functional, organism-based; method in brief: as §1
Enterococcus faecalis = assay: Antimicrobial activity against Enterococcus faecalis ATCC 19433 at 100 ug/disk after 24 hrs; assay type: functional, organism-based; method in brief: as §1
Micrococcus luteus = assay: Antimicrobial activity against Sarcina lutea CMCC B28001 at 100 ug/disk after 24 hrs; assay type: functional, organism-based; method in brief: as §1
Geotrichum candidum = assay: Antifungal activity against Geotrichum candidum AS2.498 at 100 ug/disk after 24 hrs; assay type: functional, organism-based
Candida albicans = assay: Antifungal activity against Candida albicans ATCC 10231 at 100 ug/disk after 24 hrs; assay type: functional, organism-based
Aspergillus fumigatus = assay: Antifungal activity against Aspergillus fumigatus ATCC 10894 at 100 ug/disk after 24 hrs; assay type: functional, organism-based
Bacillus subtilis = assay: Antimicrobial activity against Bacillus subtilis ATCC 6633 at 100 ug/disk after 24 hrs; conditions: for zone of inhibition at 100 µg/disc: ATCC 6633, 24 h, read-out: IZ

Structure (SMILES)	Activity (Staphylococcus aureus)	Activity (Streptococcus mutans)	Activity (Enterococcus faecalis)	Activity (Micrococcus luteus)	Activity (Geotrichum candidum)	Activity (Candida albicans)	Activity (Aspergillus fumigatus)	Activity (Bacillus subtilis)	zone of inhibition at 100 µg/disc (Bacillus subtilis) [mm]
O=C1C[C@@H]2SS[C@@]34C[C@@H]1[C@@H]([C@H]2O)N3C(=O)[C@@]12C[C@H]3C(=O)C[C@H](SS1)[C@H](O)[C@H]3N2C4=O	inactive	inactive	inactive	inactive	inactive	inactive	inactive	inactive	–
O=C1C[C@H]2SS[C@@]34C[C@@H]1[C@@H]([C@H]2O)N3C(=O)[C@@]12C[C@H]3C(=O)C[C@@H](S1)[C@H](O)[C@H]3N2C4=O [EPICOCCIN A]	inactive	inactive	inactive	inactive	inactive	inactive	inactive	–	12
O=C(O)c1cn(C2CC2)c2cc(N3CCNCC3)c(F)cc2c1=O [CIPROFLOXACIN]	–	–	–	–	–	–	–	–	28
O=C1C[C@@H]2SS[C@@]34C[C@@H]1[C@@H]([C@H]2O)N3C(=O)[C@@]12C[C@H]3C(=O)[C@H](S1)[C@H](O)[C@H](O)[C@H]3N2C4=O	inactive	inactive	inactive	inactive	inactive	inactive	inactive	inactive	–
O=C1C[C@@H]2S[C@@]34C[C@@H]1[C@@H]([C@H]2O)N3C(=O)[C@@]12C[C@H]3C(=O)C[C@H](S1)[C@H](O)[C@H]3N2C4=O	inactive	inactive	inactive	inactive	inactive	inactive	inactive	inactive	–
